The values below come from ChEMBL document CHEMBL4706553, “Discovery of potent small molecule PROTACs targeting mutant EGFR” (Eur J Med Chem, 2020).

Experiment [1] concerns NCI-H1975. Description: Inhibition of colony formation in human NCI-H1975 cells at 100 nM incubated for 15 days by crystal violet staining based analysis. Type of experiment: functional, cell-based. The conditions noted are these: time 15.0 day. An outline of the steps: (§1)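 Colony formation: 200 cells per well were seeded and incubated 24 h, then kept with compound for 15 days. After three PBS washes, cells were fixed in cold 75% ethanol and stained with 0.1% crystal violet in water for 1 h. Colonies were counted.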

In experiment [2] the test system is von Hippel-Lindau disease tumor suppressor/Epidermal growth factor receptor (Homo sapiens), P00533+P40337 [UNDEFINED MUTATION]. Description: Protac activity at VHL/EGFR del19 mutant in human HCC827 cells assessed as induction of EGFR degradation at 33 nM by Western blot analysis. Type of experiment: cell-based. The conditions noted are these: time 12-72 hrs, TDE = time-dependent effect. An outline of the steps:
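Time course in HCC827 cells at 33 nM, with protein harvested at each stated time point. EGFR^del19 detected by Western blot.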
(Immunoblotting shows a protein as a band on a membrane.)

For experiment [3], the target named is von Hippel-Lindau disease tumor suppressor/Epidermal growth factor receptor (Homo sapiens, UniProt P00533+P40337). Description: Protac activity at VHL/EGFR in human A431 cells assessed as induction of degradation of EGFR at 0.1 to 3.3 uM incubated for 48 hrs by Western blot analysis. In kind it is cell-based. The conditions noted are these: A-431, dose 0.1-3.3 µM.

Experiment [4] relates to von Hippel-Lindau disease tumor suppressor/Epidermal growth factor receptor (Homo sapiens), P00533+P40337 [L858R,T790M]. Description: Protac activity at VHL/EGFR L858R/T790M mutant in human H1975 cells assessed as induction of degradation of EGFR by measuring reduction in Akt phosphorylation at 100 nM incubated for 48 hrs by Western blot analysis. Type of experiment: cell-based. The conditions noted are these: NCI-H1975. The method in brief:
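HCC827 or H1975 cells treated at the stated concentrations for 48 h. Lysates probed by Western blot for EGFR, P-EGFR, Akt and P-Akt (each 1:1000); n = 2.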

The subject of experiment [5] is von Hippel-Lindau disease tumor suppressor/Epidermal growth factor receptor (Homo sapiens), P00533+P40337 [UNDEFINED MUTATION]. Description: Protac activity at VHL/EGFR del19 mutant in human HCC827 cells assessed as induction of EGFR degradation at 0.033 uM pretreated with EGFR inhibitor, F for 2 hrs followed by incubation with compound for 24 hrs by Western blot analysis. Type of experiment: cell-based.

In experiment [6] the test system is HCC827. Description: Inhibition of colony formation in human HCC827 cells at 1 nM incubated for 15 days by crystal violet staining based analysis. The conditions noted are these: time 15.0 day. Type of experiment: functional, cell-based. An outline of the steps: as §1
For the next experiment, the system named is A-431. Description: Antiproliferative activity against human A431 cells expressing wild type EGFR assessed as cell growth inhibition measured after 72 hrs by MTT assay. In kind it is functional, cell-based. The conditions noted are these: A-431, 72 h. The method in brief:
(§2)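 Cells were seeded at 3000–8000/well and allowed 24 h, then exposed to serial compound concentrations for 72 h. MTT (5 mg/mL stock in PBS) was added for 4 h, supernatant removed and DMSO added. IC50, defined as 50% growth inhibition, was derived by nonlinear regression (log inhibitor vs response).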

In experiment [7] the test system is von Hippel-Lindau disease tumor suppressor/Epidermal growth factor receptor (Homo sapiens), P00533+P40337 [UNDEFINED MUTATION]. Description: Protac activity at VHL/EGFR del19 mutant in human HCC827 cells assessed as induction of EGFR degradation at 0.033 uM pretreated with ubiquitination inhibitor, MLN4924 for 2 hrs followed by incubation with compound for 24 hrs by Western blot analysis. In kind it is cell-based.

The test system is the same in experiment [8]. Description: Protac activity at VHL/EGFR del19 mutant in human HCC827 cells assessed as induction of EGFR degradation at 33 nM measured after 24 hrs by Western blot analysis. In kind it is cell-based. An outline of the steps:
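HCC827 cells seeded at 0.5–1 × 10⁶ per well, grown 24 h, then treated at the stated concentrations for 24 h. EGFR^del19 level by Western blot with anti-EGFR antibody and β-actin loading control.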

Experiment [9] deals with NCI-H1975. Description: Induction of apoptosis in human NCI-H1975 cells at 333 to 1000 nM measured after 48 hrs by AnnexinV-FITC/propidium iodide staining based flow cytometry analysis. In kind it is functional, cell-based. The conditions noted are these: dose 333-1000 nM. An outline of the steps: (§3)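 To measure apoptosis, cells were seeded at 0.5–1 × 10⁶ per well, grown 24 h, then treated for 48 h. Collected cells were stained with an Annexin V-FITC apoptosis detection kit following its instructions, and apoptosis rate was read by flow cytometry. n = 2.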
(Flow cytometry measures light scatter and fluorescence of single cells or particles in a stream.)

Experiment [10] concerns von Hippel-Lindau disease tumor suppressor/Epidermal growth factor receptor (Homo sapiens), P00533+P40337 [UNDEFINED MUTATION]. Description: Protac activity at VHL/EGFR del19 mutant in human HCC827 cells assessed as induction of EGFR degradation at 0.033 uM pretreated with proteasome inhibitor, MG132 for 2 hrs followed by incubation with compound for 24 hrs by Western blot analysis. Type of experiment: cell-based.

Experiment [11] has as its system von Hippel-Lindau disease tumor suppressor/Epidermal growth factor receptor (Homo sapiens), P00533+P40337 [L858R,T790M]. Description: Protac activity at VHL/EGFR L858R/T790M mutant in human H1975 cells assessed as induction of degradation of EGFR at 0.33 to 1 uM incubated for 24 hrs by Western blot analysis. Type of experiment: cell-based. The conditions noted are these: NCI-H1975, dose 0.33-1 µM. An outline of the steps: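 H1975 cells, after 24 h seeding, treated at the stated concentrations for 24 h. EGFR by Western blot with β-actin loading control.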

Experiment [12] deals with HCC827. Description: Induction of apoptosis in human HCC827 cells assessed as apoptotic cells at 10 nM measured after 48 hrs by AnnexinV-FITC/propidium iodide staining based flow cytometry analysis relative to control. Type of experiment: functional. An outline of the steps:
as §3

For experiment [13], the system named is HCC827. Description: Induction of apoptosis in human HCC827 cells assessed as apoptotic cells at 100 nM measured after 48 hrs by AnnexinV-FITC/propidium iodide staining based flow cytometry analysis relative to control. Type of experiment: functional. The method in brief: as §3
For experiment [14], the system named is von Hippel-Lindau disease tumor suppressor/Epidermal growth factor receptor (Homo sapiens), P00533+P40337 [UNDEFINED MUTATION]. Description: Protac activity at VHL/EGFR del19 mutant in human HCC827 cells assessed as induction of EGFR degradation at 0.033 uM pretreated with autophagy inhibitor, chloroquine for 2 hrs followed by incubation with compound for 24 hrs by Western blot analysis. In kind it is cell-based.

For experiment [15] the test system is unchanged. Description: Protac activity at VHL/EGFR del19 mutant in human HCC827 cells assessed as induction of EGFR degradation at 33 nM incubated for 24 hrs measured following drug wash-out for 48 hrs by Western blot analysis. Type of experiment: cell-based. The method in brief:
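HCC827 cells (RPMI-1640, 10% heat-inactivated FBS, 1% sodium pyruvate, 1% glutamine, 37 °C, 5% CO₂) treated at 33 nM for 24 h. Medium then replaced with compound-free medium, and protein harvested at the stated times. EGFR read by Western blot; n = 2.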

In experiment [16] the test system is HCC827. Description: Antiproliferative activity against human HCC827 cells expressing EGFR del19 mutant assessed as cell growth inhibition measured after 72 hrs by MTT assay. Type of experiment: functional, cell-based. The conditions noted are these: HCC827, 72 h. An outline of the steps: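 HCC827 cells were kept in RPMI-1640 with 10% heat-inactivated FBS, 1% sodium pyruvate, 1% glutamine and 1% penicillin-streptomycin at 37 °C and 5% CO₂, seeded at 3000–8000/well and rested 24 h. Compounds were applied as a concentration series for 72 h. MTT (5 mg/mL stock in PBS) was given for 4 h, then medium was removed and DMSO added. IC50 came from nonlinear regression (log inhibitor vs response).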
In general terms: Tetrazolium assays rely on reduction of a dye to a coloured formazan, in cell work by metabolically active cells.

Experiment [17] concerns von Hippel-Lindau disease tumor suppressor/Epidermal growth factor receptor (Homo sapiens), P00533+P40337 [L858R,T790M]. Description: Protac activity at VHL/EGFR L858R/T790M mutant in human H1975 cells assessed as induction of degradation of EGFR at 1 uM pretreated with autophagy inhibitor, chloroquine for 2 hrs followed by incubation with compound for 24 hrs by Western blot analysis. Type of experiment: cell-based. The conditions noted are these: NCI-H1975. The method in brief:
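H1975 cells pretreated with chloroquine for 2 h, then exposed to compound for 24 h. EGFR level by Western blot; n = 3.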

Experiment [18] has as its system von Hippel-Lindau disease tumor suppressor/Epidermal growth factor receptor (Homo sapiens), P00533+P40337 [UNDEFINED MUTATION]. Description: Protac activity at VHL/EGFR del19 mutant in human HCC827 cells assessed as induction of EGFR degradation at 0.033 uM pretreated with VHL ligand, VHL-Ac for 2 hrs followed by incubation with compound for 24 hrs by Western blot analysis. Type of experiment: cell-based.

A further experiment has as its system HepG2. Description: Antiproliferative activity against human HepG2 cells expressing VEGFR2 assessed as cell growth inhibition measured after 72 hrs by MTT assay. Type of experiment: functional, cell-based. The conditions noted are these: HepG2, 72 h. The method in brief:
as §2

Activity calls are given as the source filed them.

As for `Cc1ncsc1-c1ccc(CNC(=O)[C@@H]2C[C@@H](O)CN2C(=O)[C@@H](NC(=O)CCCCCCN2CCN(c3ccc(Nc4ncc5nc(Nc6ccccc6)n(C6CCCC6)c5n4)cc3)CC2)C(C)(C)C)cc1`, the inhibition result in the experiment with NCI-H1975 [1] and in the experiment with HCC827 [6] was “Active” in each case. The values for the Activity entry (in experiment [2]; in the experiment with HCC827 [12]; with HCC827 [13]) were “Tde”, 31.07% and 44.8%, respectively. The outcome (in experiment [3]; in experiment [5]; in experiment [7]; in the experiment with NCI-H1975 [9]; in [14]; in [15]) was inactive. In addition, the result in experiment [17] and in experiment [18] was inactive. The result in [4], in experiment [8], in experiment [10] and in [11] was Active. In addition, the IC50 (commonly the concentration needed to halve the response being measured) is 245 nM in the experiment on A-431, 0.83 nM with HCC827 [16] and greater than 5000 nM with HepG2.
